Results as given in ChEMBL document CHEMBL4311977, “Design and synthesis of parthenolide and 5-fluorouracil conjugates as potential anticancer agents against drug resistant hepatocellular carcinoma” (Eur J Med Chem, 2019).
The source made the active and inactive calls. No cut-off for these calls is given here.

Assays:
[1] = tested on: Bel7402/5-FU; assay: Induction of apoptosis in human Bel7402/5-FU cells assessed as increase in irregular nuclear morphology incubated for 48 hrs by DAPI staining based fluorescence microscopic analysis; assay type: functional, cell-based
How it was run: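 Bel-7402/5-FU cells were seeded at 5 × 10⁵ per well and left 12 h, then exposed at three concentrations (1, 2, 5) for 48 h. Cells were washed three times in PBS and stained with DAPI for 10 min at room temperature. Nuclear morphology was scored by fluorescence microscopy.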

[2] = tested on: Bel7402/5-FU; assay: Induction of apoptosis in human Bel7402/5-FU cells assessed as upregulation of Bim expression at 0.5 to 5 uM incubated for 24 hrs by Western blot analysis; assay type: functional, cell-based
How it was run: (§1)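 Bel-7402/5-FU cells were seeded at 5 × 10⁵ per well and left 12 h, then treated with four concentrations (0.5, 1, 2, 5) for 24 h. Cells were PBS-washed and lysed in RIPA on ice for 30 min, then denatured at 100 °C for 5 min. Lysates went through SDS-PAGE and PVDF transfer, 5% milk blocking for 1 h at room temperature, primary antibodies, and HRP secondary for 2 h at room temperature.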

[3] = tested on: Bel7402/5-FU; assay: Down regulation of Pgp expression in human Bel7402/5-FU cells at 0.5 uM incubated for 24 hrs by flow cytometry
[4] = tested on: Bel7402/5-FU; assay: Induction of apoptosis in human Bel7402/5-FU assessed as apoptotic cells at 5 uM incubated for 48 hrs by annexinV-FITC/propidium iodide staining based flow cytometry (reference value: 3.37 +/- 0.47 %)
[5] = tested on: Bel7402/5-FU; assay: Induction of apoptosis in human Bel7402/5-FU assessed as necrotic cells at 5 uM incubated for 48 hrs by annexinV-FITC/propidium iodide staining based flow cytometry (reference value: 0.157 %)
[6] = tested on: Bel7402/5-FU; assay: Induction of apoptosis in human Bel7402/5-FU cells assessed as increase in cytochrome C level at 0.5 to 5 uM incubated for 24 hrs by Western blot analysis; assay type: functional, cell-based; how it was run: as §1
[7] = tested on: Bel7402/5-FU; assay: Down regulation of MDR1 expression in human Bel7402/5-FU cells incubated for 24 hrs by western blot analysis; assay type: functional, cell-based; how it was run: as §1
[8] = tested on: Bel7402/5-FU; assay: Antiproliferative activity against human Bel7402/5-FU incubated for 72 hrs by MTT assay; assay type: functional, cell-based
How it was run: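 Bel-7402 and its 5-FU-resistant subline were kept in RPMI-1640 with 10% FBS and 1% penicillin/streptomycin at 37 °C under 5% CO2. Cells were seeded at 5000 per well and left for 12 h, then exposed to a concentration series for 72 h. MTT stock (5 mg/mL) was added for 4 h and the product dissolved in DMSO. OD was read at 570 nm and IC50 obtained by curve fitting.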

[9] = tested on: Bel7402/5-FU; assay: Induction of apoptosis in human Bel7402/5-FU assessed as necrotic cells at 2.5 uM incubated for 48 hrs by annexinV-FITC/propidium iodide staining based flow cytometry (reference value: 0.024 to 0.157 %)
[10] = tested on: Bel7402/5-FU; assay: Induction of apoptosis in human Bel7402/5-FU assessed as early apoptotic cells at 2.5 uM incubated for 48 hrs by annexinV-FITC/propidium iodide staining based flow cytometry (reference value: 20.1 to 20.3 %)

IC50 [8]: 2250 nM
SMILES: C=C1C(=O)O[C@H]2[C@H]1CC/C(COC(=O)Cn1cc(F)c(=O)n(Cc3ccc(C(F)(F)F)cc3)c1=O)=C\CC[C@@]1(C)O[C@@H]21
Activity [1]: Dose-dependent effect
Activity [2]: Active
Activity [3]: Active
Activity [4]: 77.97%
Activity [5]: 1.49 - 1.75%
Activity [6]: Active
Activity [7]: Dose-dependent effect
Activity [9]: 1.87%
Activity [10]: 7.75%
